Holding throughout (assay type): functional
Holding throughout (settings): UCA 992, 144 h

The subject of test [1] is Botrytis cinerea. Briefly: Antifungal activity against Botryotinia fuckeliana UCA 992 assessed as inhibition of radial growth at 200 ug/mL after 6 days relative to control. A digest of the protocol: (§1)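 Radial growth assay on glucose-malt-peptone-agar (61 g/L, pH 6.5-7.0). Compounds dissolved in EtOH, giving 50-200 mg L-1 final in the medium, with equal EtOH in control and treated plates. A 5 mm mycelial disk from an actively growing culture was placed at the plate centre and radial growth followed for 6 days. % inhibition = 100 - [(treated growth/control growth) × 100]. At least three independent experiments, each in triplicate, ± SD.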

Test [2] has as its system Botrytis cinerea. Briefly: Antifungal activity against Botryotinia fuckeliana UCA 992 assessed as inhibition of radial growth at 50 ug/mL after 6 days relative to control. The method in brief:
as §1

Test [3] concerns Botrytis cinerea. The test is described as follows: Antifungal activity against Botryotinia fuckeliana UCA 992 assessed as inhibition of radial growth at 100 ug/mL after 6 days relative to control. The method in brief:
as §1

Inhibition data for 23 molecules are collected here from ChEMBL document CHEMBL3046965, “Synthesis and quantitative structure-antifungal activity relationships of clovane derivatives against Botrytis cinerea” (2009).

In general, inhibition refers to the drop in the measured response relative to a control, in per cent. Regarding `CC1(C)C[C@H](O)[C@]23CC[C@H](O)[C@@](C)(CC[C@@H]12)C3`, in test [1], the inhibition at 200 µg/mL worked out at 30%. Also, the inhibition at 50 µg/mL in test [2] turned out to be 21%. Moreover, the inhibition at 100 µg/mL in test [3] was 24%.

With `CO[C@H]1CC(C)(C)[C@@H]2CC[C@@]3(C)C[C@]12CCC3=O`, the inhibition at 200 µg/mL in test [1] turned out to be 76%. Besides, the inhibition at 50 µg/mL in test [2] was 17%. For the same molecule, in test [3], the inhibition at 100 µg/mL is 42%.

Consider `CC1(C)CC(=O)[C@]23CCC(=O)[C@@](C)(CC[C@@H]12)C3`, for which the inhibition at 200 µg/mL in test [1] is 36%. Also, in test [2], the inhibition at 50 µg/mL was determined as 21%. Further, the inhibition at 100 µg/mL in test [3] worked out at 25%.

As to `CO[C@H]1CC(C)(C)[C@@H]2CC[C@@]3(CO)C[C@]12CC[C@H]3O`, the inhibition at 200 µg/mL in test [1] was found to be 24%. Besides, the inhibition at 50 µg/mL in test [2] turned out to be 2%. The inhibition at 100 µg/mL in test [3] came out at 9%.

With `CO[C@H]1CC(C)(C)[C@@H]2CC[C@@]3(C)C[C@]12CC[C@@H]3O`, the inhibition at 200 µg/mL in test [1] was 65%. Further, in test [2], the inhibition at 50 µg/mL amounted to 29%. In addition, in test [3], the inhibition at 100 µg/mL was determined as 43%.

As for `C=CCO[C@H]1CC(C)(C)[C@@H]2CC[C@@]3(C)C[C@]12CC[C@H]3O`, in test [1], the inhibition at 200 µg/mL was found to be 82%. Moreover, the inhibition at 50 µg/mL in test [2] worked out at 63%. In addition, the inhibition at 100 µg/mL in test [3] amounted to 72%.

As for `CC1(C)C[C@H](OCCN)[C@]23CC[C@@H](O)[C@@](C)(CC[C@@H]12)C3`, the inhibition at 200 µg/mL in test [1] came to 97%. In test [2], the inhibition at 50 µg/mL was 50%. Besides, the inhibition at 100 µg/mL in test [3] stood at 82%.

For `CC1(C)C[C@H](OCCCl)[C@]23CC[C@@H](O)[C@@](C)(CC[C@@H]12)C3`, the inhibition at 200 µg/mL in test [1] stood at 66%. Further, the inhibition at 50 µg/mL in test [2] is 56%. Moreover, the inhibition at 100 µg/mL in test [3] stood at 64%.

With `CC1(C)C[C@H](OCCBr)[C@]23CC[C@@H](O)[C@@](C)(CC[C@@H]12)C3`, the inhibition at 200 µg/mL in test [1] is 77%. Besides, in test [2], the inhibition at 50 µg/mL is 68%. In addition, in test [3], the inhibition at 100 µg/mL amounted to 73%.

With `CC1(C)C[C@H](OCCI)[C@]23CC[C@@H](O)[C@@](C)(CC[C@@H]12)C3`, in test [1], the inhibition at 200 µg/mL worked out at 70%. Also, in test [2], the inhibition at 50 µg/mL was found to be 65%. Moreover, the inhibition at 100 µg/mL in test [3] is 67%.

On to `CC1(C)C[C@H](OCCS)[C@]23CC[C@@H](O)[C@@](C)(CC[C@@H]12)C3`, for which, in test [1], the inhibition at 200 µg/mL was found to be 28%. Further, the inhibition at 50 µg/mL in test [2] was determined as 27%. The inhibition at 100 µg/mL in test [3] is 27%.

With `CC1(C)C[C@H](OCC[N+](=O)[O-])[C@]23CC[C@@H](O)[C@@](C)(CC[C@@H]12)C3`, the inhibition at 200 µg/mL in test [1] was determined as 90%. Besides, the inhibition at 50 µg/mL in test [2] was 80%. In addition, the inhibition at 100 µg/mL in test [3] was 86%.

`CC1(C)C[C@H](OCCO)[C@]23CC[C@@H](O)[C@@](C)(CC[C@@H]12)C3`: the inhibition at 200 µg/mL in test [1] turned out to be 60%. For the same molecule, the inhibition at 50 µg/mL in test [2] is 48%. Further, the inhibition at 100 µg/mL in test [3] was determined as 54%.

`CC1(C)C[C@H](OCCn2ccnc2)[C@]23CC[C@@H](O)[C@@](C)(CC[C@@H]12)C3`: in test [1], the inhibition at 200 µg/mL turned out to be 98%. Besides, in test [2], the inhibition at 50 µg/mL amounted to 67%. Besides, the inhibition at 100 µg/mL in test [3] stood at 84%.

`CC1(C)C[C@H](OCCOc2ccc([N+](=O)[O-])cc2)[C@]23CC[C@@H](O)[C@@](C)(CC[C@@H]12)C3`: the inhibition at 200 µg/mL in test [1] came to 81%. Further, the inhibition at 50 µg/mL in test [2] was 76%. The inhibition at 100 µg/mL in test [3] amounted to 79%.

Consider `CC1(C)C[C@H](OCCSC(=N)N)[C@]23CC[C@@H](O)[C@@](C)(CC[C@@H]12)C3`, for which the inhibition at 200 µg/mL in test [1] is 97%. For the same molecule, the inhibition at 50 µg/mL in test [2] came to 70%. Further, in test [3], the inhibition at 100 µg/mL amounted to 83%.

On to `CC1(C)C[C@H](OCCSc2ccccc2)[C@]23CC[C@@H](O)[C@@](C)(CC[C@@H]12)C3`, for which the inhibition at 200 µg/mL in test [1] is 24%. Moreover, the inhibition at 50 µg/mL in test [2] is 6%. Also, in test [3], the inhibition at 100 µg/mL is 12%.

In the case of `CC1(C)C[C@H](OCCn2cncn2)[C@]23CC[C@@H](O)[C@@](C)(CC[C@@H]12)C3`, the inhibition at 200 µg/mL in test [1] was found to be 86%. Further, in test [2], the inhibition at 50 µg/mL stood at 34%. The inhibition at 100 µg/mL in test [3] was 57%.

In the case of `CC(C)(C)O[C@H]1CC(C)(C)[C@@H]2CC[C@@]3(C)C[C@]12CC[C@H]3O`, the inhibition at 200 µg/mL in test [1] was 78%. Moreover, the inhibition at 50 µg/mL in test [2] was found to be 59%. For the same molecule, the inhibition at 100 µg/mL in test [3] is 66%.

With `CC1(C)C[C@H](SCCS)[C@]23CC[C@@H](O)[C@@](C)(CC[C@@H]12)C3`, in test [1], the inhibition at 200 µg/mL turned out to be 38%. Moreover, in test [2], the inhibition at 50 µg/mL came to 32%. For the same molecule, the inhibition at 100 µg/mL in test [3] came to 34%.

For the molecule `CC1(C)C[C@H](OCCN2C(=O)c3ccccc3C2=O)[C@]23CC[C@@H](O)[C@@](C)(CC[C@@H]12)C3`, the inhibition at 200 µg/mL in test [1] stood at 60%. Moreover, in test [2], the inhibition at 50 µg/mL was found to be 50%. For the same molecule, the inhibition at 100 µg/mL in test [3] is 55%.

For the molecule `CO[C@H]1CC(C)(C)[C@@H]2CC[C@@]3(C)C[C@]12CC[C@H]3O` [2BETA-METHOXYCLOVAN-9ALPHA-OL], the inhibition at 200 µg/mL in test [1] amounted to 83%. Also, the inhibition at 50 µg/mL in test [2] stood at 49%. Also, the inhibition at 100 µg/mL in test [3] amounted to 60%.

Take `CC1(C)C[C@H](O)[C@]23CC[C@@H](O)[C@@](C)(CC[C@@H]12)C3` [CLOVANEDIOL]: the inhibition at 200 µg/mL in test [1] was found to be 63%. The inhibition at 50 µg/mL in test [2] came to 36%. For the same molecule, the inhibition at 100 µg/mL in test [3] stood at 50%.
